In ChEMBL document CHEMBL3227923, “Conformational analysis of podophyllotoxin and its congeners. Structure--activity relationship in microtubule assembly” (J Med Chem, 1979):

Species: Gallus gallus
Experiment: Inhibition of chicken brain microtubule polymerization after 30 mins
Summary of the method: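 Chicken brain microtubule assembly in vitro at 37 °C and neutral pH over a 30-min incubation. ID50 is the drug concentration giving 50% inhibition of assembly, averaged from triplicate experiments (standard deviation <15%).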

Going from COc1cc([C@@H]2c3cc4c(cc3[C@H](O)[C@H]3CS(=O)(=O)C[C@H]23)OCO4)cc(OC)c1OC to COc1cc([C@@H]2c3cc4c(cc3[C@H](O)[C@H]3COC[C@H]23)OCO4)cc(OC)c1OC, the ID50 falls from greater than 100 µM to 1 µM.

Going from COc1cc([C@@H]2c3cc4c(cc3[C@@H](O)[C@H]3COC(=O)[C@H]23)OCO4)cc(OC)c1OC to COc1cc([C@@H]2c3cc4c(cc3[C@H](O)[C@H]3COC(=O)[C@@H]23)OCO4)cc(OC)c1OC, the ID50 rises from 5 µM to 30 µM (6-fold).

First: COc1cc([C@@H]2c3cc4c(cc3C[C@H]3CSC[C@@H]32)OCO4)cc(OC)c1OC
Second: COc1cc([C@@H]2c3cc4c(cc3C[C@H]3COC[C@@H]32)OCO4)cc(OC)c1OC
The ID50 of the first is 12-fold higher: 10 µM for the first, 0.8 µM for the second.

COc1cc([C@@H]2c3cc4c(cc3[C@H](O)[C@H]3COC(=O)[C@H]23)OCO4)cc(OC)c1OC and COc1cc([C@@H]2c3cc4c(cc3C[C@H]3COC(=O)[C@@H]32)OCO4)cc(OC)c1OC are within 1.5-fold of each other in ID50: 0.6 µM for the first, 0.5 µM for the second.

Going from COc1cc([C@@H]2c3cc4c(cc3C[C@H]3CS(=O)(=O)C[C@@H]32)OCO4)cc(OC)c1OC to COc1cc([C@@H]2c3cc4c(cc3C[C@H]3CCC[C@@H]32)OCO4)cc(OC)c1OC, the ID50 falls from greater than 100 µM to 5 µM.

With COc1cc([C@@H]2c3cc4c(cc3[C@H](O)[C@H]3CSC[C@H]23)OCO4)cc(OC)c1OC the ID50 was 10 µM.
